Screening data from PubChem.
HCT116 bCat-KO: beta-catenin-lacking colon tumor cell growth suppression | AID 818 | HCT116 beta-catenin knockout viability, CellTiter-Glo, 60 h; stronger effect = lower value | hit rate 1.5% among 140,000 | viability, % at 10 µM;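 active = viability at or under a set limit, the compound median less 4 SD, cut at about 6% in these data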;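 also: 0% = Hyamine 1622 control at 20 µM and 100% = untreated cell control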
PTEN del growth: PTEN-deleted cell growth suppression; viability, % at 10 µM; hit rate 1.2% among 140,000; HCT116 PTEN-null viability, CellTiter-Glo, 60 h; stronger effect = lower value;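 active = viability at or below a set limit, 4 SD under the median of all tested compounds, cut at about 3.7% in these data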;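 also: PTEN knockout HCT116 line with beta catenin targeted HCT116 as companion control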
HUVEC prolif 384: human endothelial cell proliferation inhibition | HUVEC proliferation, CellTiter-Glo luminescence, 72 h; stronger effect = lower value | viability, % at 10 µM (by protocol) | hit rate 1.1% among 86,000 | AID 648;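 active = viability at or below 30%; inactive = viability above 30%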;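 also: 100% = median luminescence of DMSO-only cell control wells on each plate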
H69AR inhibit: blocks growth of human H69AR lung tumor cells | H69AR lung tumor viability, ATP luminescence, 72 h; stronger effect = lower value | viability, % at 10 µM | hit rate 6% among 85,000;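 active = viability at or below 40%; inactive = viability above 40%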;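 also: multidrug resistant small cell line overexpressing MRP-1 efflux transporter; 100% = mean luminescence of untreated control wells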
Fibroblast inh: blocks proliferation of human lung fibroblasts; LL 47 human lung fibroblast viability, ATP luminescence; stronger effect = lower value; viability, % at 10 µM; hit rate 1.1% among 85,000; AID 719;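 active = viability at or below 50% in the single dose screen; inactive = viability above 50%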;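 also: compound exposure lasted 72 h before the ATP readout; 100% = median luminescence of untreated cell-only wells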
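Test system: LL 47 human lung fibroblasts / Incubation: 72 h compound exposure at 37 °C after overnight plating / Technique: luminescent ATP detection, CellTiter-Glo / Compound dosing: 0.1% DMSO in all compound wells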
An asterisk follows results filed as active; / = not tested or not shown. The full list was thinned out, with hits kept by preference.

SMILES	HCT116 bCat-KO	PTEN del growth	HUVEC prolif 384	H69AR inhibit	Fibroblast inh
COc1ccc(-c2cc(-c3cc(F)ccc3O)[nH]n2)cc1OC	32.2	33.7	43.5	52.0	78.0
O=C(CC1CS(=O)(=O)CC1CC(=O)Oc1ccccc1F)Oc1ccccc1F (stereo unspecified)	105.6	97.6	/	/	/
Brc1ccc(-c2nc(N/N=C/c3cccnc3)c3ccccc3n2)cc1	49.8	39.1	61.4	10.6*	59.8
COc1cc2c3c(c1)C1(C(=O)N3C(C)(C)C=C2C)C(C#N)=C(N)Oc2cc(O)ccc21 (stereo unspecified)	74.0	73.8	68.2	64.9	92.8
O=C(Nc1ccc(F)cc1)Nc1cc(OCC(F)(F)F)cc(OCC(F)(F)F)c1	5.5*	3.7*	/	/	/
CCOC(=O)c1cnc(-n2nc(C)cc2C)nc1NCCO	91.5	112.5	109.0	84.1	97.2
O=C(Nc1nc(-c2ccccn2)cs1)c1ccc(S(=O)(=O)N2CCCCC2)cc1	/	/	32.7	42.4	47.8*
Cc1ccc(C(=O)Oc2cccnc2)cc1[N+](=O)[O-]	91.5	100.4	/	/	/
CCN1CCc2c(C#N)c(NCc3ccccc3)nc(N(CC)CC)c2C1	66.6	67.6	55.3	57.6	82.1
O=C(NNc1nc2ccc(Cl)cc2s1)c1cc(-c2cccs2)nc2ccccc12	4.2*	3.7*	/	/	/
COC(=O)c1ccc(C(=O)OC)c(NC(=S)N2CCC(C)CC2)c1	93.8	100.2	/	/	/
CC1CCN(S(=O)(=O)c2ccc(NC(=O)CN3CCOCC3)cc2)CC1	103.2	95.1	108.0	102.4	108.5
COC(=O)c1c(NC(=O)c2ccco2)sc(C(=O)Nc2ccc(F)cc2)c1C	66.4	53.7	34.5	3.6*	100.3
CC(C)CN1C(=S)SC(C)(C)C1n1oc(=O)n(-c2ccc(Cl)cc2)c1=O (stereo unspecified)	2.3*	0.8*	80.8	96.1	91.3
Nc1ccc2nc(-c3ccc(Cl)cc3)[nH]c2c1	67.6	66.8	94.7	17.2*	87.6
CCOC(=O)C1=C(C)N(CCCCCC(=O)O)C(=O)NC1c1ccccc1OC(=O)c1cccs1 (stereo unspecified)	87.9	89.4	/	/	/
CC1C/C(=C/c2cccn2C)C(=O)/C(=C/c2cccn2C)C1 (stereo unspecified)	3.8*	10.7	88.5	89.1	91.3
COc1cc(NC(=O)Nc2ccccc2)c(OC)cc1NC(=O)CN1CCCCC1	57.9	70.6	12.5*	41.4	96.4
COc1ccc(OCc2nnc3n2N=C(c2ccc(C)cc2)CS3)cc1	94.7	86.8	87.7	94.6	90.6
COc1cc(CNc2ccc(C)c(C)c2)cc(OC)c1OC	17.4	25.8	55.6	19.4*	/
O=C(NNc1nc2cc3c(cc2s1)OCO3)c1cccc(F)c1	0.6*	0.2*	/	/	/
COc1ccc(S(=O)(=O)Oc2ccc3c(c2)O/C(=C\c2cccnc2)C3=O)cc1	29.2	21.5	93.0	17.4*	93.6
CCn1c(=O)cc(C(=O)OC)sc1=Nc1ccc(F)c(F)c1	2.2*	2.0*	56.5	0.7*	15.6*
CN(C)CCCOc1ccc(C(C)(C)c2ccccc2)cc1	34.4	30.9	33.8	27.7*	78.7
CN1CCN(Cn2cc(/C=C/C(=O)c3ccccc3)c3ccccc32)CC1	74.2	83.2	66.5	12.2*	91.6
SMILES	HCT116 bCat-KO	PTEN del growth	HUVEC prolif 384	H69AR inhibit	Fibroblast inh
COc1ccc(/C=N/NC(N)=S)cc1OC(=O)c1cccc2ccccc12	46.0	29.2	/	/	/
CN=C(NC1CCCCC1)c1ccc(Cl)cc1	92.5	96.8	/	/	/
CC(C)(C)c1ccc(C(=O)Nc2ccc(NC(=O)c3ccco3)cc2)cc1	8.0	22.8	43.1	33.4*	27.6*
O=S(=O)(/N=C(/Sc1ccccc1)c1ccccc1)c1ccccc1	94.5	89.8	65.6	26.4*	50.3
COc1cc(/C=C/C(=O)c2c(O)cc(C)oc2=O)cc(OC)c1O	83.2	73.0	78.8	24.9*	69.7
CC(Cc1cccs1)NC(=O)Nc1ccc(Cl)c(Cl)c1 (stereo unspecified)	37.2	25.0	56.4	25.7*	105.6
CCC(C)N1CC(O)=C(c2nc3ccccc3[nH]2)C1=N (stereo unspecified)	77.9	75.4	92.9	91.5	106.0
CN1CCN(C(=O)CCCOc2ccc(Cl)cc2Cl)CC1	84.3	76.5	/	/	/
COc1ccc(/C=C(/C(=O)c2ccc(Cl)cc2Cl)n2cncn2)cc1	83.3	81.7	/	/	/
CCOC(=O)c1c(NC(=O)COc2ncnc3ccccc23)sc(C)c1CC	86.2	81.7	/	/	/
Oc1cccc2ccc(/C=C/c3cccs3)nc12	6.1	3.8*	59.6	12.0*	14.1*
Nc1nc(NC(=O)c2ccccc2)nn1-c1ccccc1	92.4	104.7	/	/	/
O=C(CSC(=S)N1CCOCC1)Nc1nc(=O)c2ccccc2s1	96.0	96.8	/	/	/
CN1CCN(CCCNC(=O)c2cc3c(-c4ccc(Cl)cc4)nn(C)c3s2)CC1	1.5*	1.7*	1.9*	4.5*	14.2*
Cc1c(C(=O)/C=C/c2cccs2)oc2ccc(F)cc12	65.1	64.6	84.9	21.4*	88.9
COc1ccc(CN(C(=O)CSc2nnc(-c3ccccc3C)o2)c2ccc(F)cc2)cc1	77.7	79.0	127.7	0.4*	102.4
Cc1cc(=O)oc2cc(OS(C)(=O)=O)ccc12	88.8	98.9	/	/	/
CCOC(=O)c1cnc2c(N=Nc3cccc(Cl)c3)c(N)nn2c1N	3.4*	2.5*	/	/	/
COc1ccc(C2N(Cc3ccccc3)CC(=O)N2/N=C(\C)c2ccccc2)cc1 (stereo unspecified)	96.7	104.5	/	/	/
Cc1ccc(Nc2nc(N)nc(CN3CCN(Cc4ccc5c(c4)OCO5)CC3)n2)cc1Cl	0.9*	1.5*	65.6	14.0*	84.7
CCc1ccc(N2C(=O)C3C4CCC(C4=C(C)C)C3C2=O)cc1 (stereo unspecified)	95.7	90.9	/	/	/
COc1ccc(C2NCCc3c2[nH]c2ccccc32)cc1CSc1nc2ccccc2s1 (stereo unspecified)	1.4*	1.3*	/	/	/
C/C(=N/NC(=O)CCCOc1ccc(Cl)cc1Cl)c1ccc(C)o1	100.3	99.0	/	/	/
COc1ccc(S(=O)(=O)Nc2cc(Sc3ncn[nH]3)c(O)c3ccccc23)cc1	1.7*	2.5*	/	/	/
CCOC(=O)CN(Cc1sccc1C)C(=O)Nc1ccc(OC)cc1OC	98.3	95.5	/	/	/
